Screening results deposited in PubChem BioAssay by several laboratories.
Sampled rows, rich in hits. Any-hit rate of the full collection: about 1.5%.
NR1D1 modulator – Rev-erb alpha (human) modulation; AID 1259318; activity, % at 10 µM; actives 0.79% (n = 370,000); Rev-erbα–FITC-DNA binding, fluorescence polarization, 90 min; P20393;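 active means activity above about 14%, limit read from the data; passing the limit was not always enough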;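 further: 0% = DMSO wells with 35 nM protein and 100% = DMSO wells with 750 nM protein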
Target sequence (P20393 whole entry, looked up): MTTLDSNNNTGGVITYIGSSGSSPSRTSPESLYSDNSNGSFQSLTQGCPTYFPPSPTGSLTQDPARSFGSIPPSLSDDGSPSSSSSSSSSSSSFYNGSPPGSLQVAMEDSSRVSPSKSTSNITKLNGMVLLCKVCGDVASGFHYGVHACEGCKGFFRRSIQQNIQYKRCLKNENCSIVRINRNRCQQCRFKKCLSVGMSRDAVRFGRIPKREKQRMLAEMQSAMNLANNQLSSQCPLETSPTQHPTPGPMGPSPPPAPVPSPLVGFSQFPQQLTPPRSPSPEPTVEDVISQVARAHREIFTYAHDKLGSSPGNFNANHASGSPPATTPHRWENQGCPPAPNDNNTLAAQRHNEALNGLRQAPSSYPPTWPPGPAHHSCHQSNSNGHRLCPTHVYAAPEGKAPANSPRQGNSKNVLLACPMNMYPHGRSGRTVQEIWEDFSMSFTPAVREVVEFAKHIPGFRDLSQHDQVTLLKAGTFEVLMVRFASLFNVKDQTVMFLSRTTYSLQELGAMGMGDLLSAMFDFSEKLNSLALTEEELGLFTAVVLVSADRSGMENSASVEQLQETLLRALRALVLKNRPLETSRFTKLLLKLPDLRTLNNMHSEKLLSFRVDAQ
NR2E3 ag-1 – NR2E3 (human) agonism; GST-NR2E3/biotin-RetCOR TR-FRET, 1536-well; inhibition of corepressor binding, % at 4.78 µM; Q9Y5X4; AID 2300; actives 0.12% (n = 320,000);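 active means percent inhibition above the cutoff of mean plus 3 SD of all tested compounds, set per screening campaign, cut at about 20% in these data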;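 further: 0% = DMSO wells and 100% = biotin wells as full block of FRET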
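System: GST-tagged NR2E3 plus biotinylated RetCOR corepressor; Amount: 1.35 nM GST-tagged NR2E3 final; Dosing: single nominal compound dose of 4.8 µM; Schedule: 5 h incubation at 4 °C; Technique: TR-FRET with europium anti-GST and streptavidin-D2, 340 nm excitation; Controls: biotin wells as high control, 0.6% DMSO wells as low control.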
PG9 Ab binder – small molecules binding HIV-1 gp120 antibody PG9; TR-FRET gp120-PG9 antibody binding; inhibition, % at 6.7 µM; actives 0.43% (n = 360,000); in the data active means inhibition above about 8.5%
NR2E3 ag-2 – human photoreceptor-specific nuclear receptor agonism; Q9Y5X4; CHO-S Gal4-NCOR/VP16-NR2E3 two-hybrid, luciferase; inhibition of corepressor binding, % at 3.98 µM; actives 0.35% (n = 360,000); AID 602229;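 active means inhibition above the mean of all tested compounds plus 3 SD, cut at about 70% in these data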;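 further: 0% = DMSO with NR2E3 transfected cells and 100% = cells lacking NR2E3 construct; higher means lower luciferase signal from less NR2E3 corepressor binding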
NR2E3 ag conf – NR2E3 agonism confirmed in two-hybrid assay; CHO-S mammalian two-hybrid NR2E3-NCOR, luciferase luminescence; shares compounds with NR2E3 ag-2; inhibition, % at 3.98 µM; actives 51% (n = 2,300);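 active means average inhibition above a cutoff equal to the mean inhibition of all tested compounds plus one SD, cut at about 70% in these data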;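 further: 0% = DMSO in NR2E3 cells and 100% = DMSO in cells lacking NR2E3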
GAL4-VP16 luc – GAL4-VP16 reporter inhibition in NR2E3 agonist counterscreen; CHO-S GAL4-VP16 luciferase reporter, luminescence; inhibition, % at 3.98 µM; actives 29% (n = 2,300); shares compounds with NR2E3 ag-2;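 active means mean inhibition above a cutoff equal to the average over all tested compounds plus one standard deviation, cut at about 70% in these data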;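 further: luciferase from a UAS reporter driven by GAL4-VP16 transactivation; 0% = DMSO with VP16-transfected cells and 100% = DMSO with cells lacking VP16; higher means less reporter light so more repression of VP16 activity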
The depositor's hits bear a star; . = not tested or not shown.

SMILES	NR1D1 modulator	NR2E3 ag-1	PG9 Ab binder	NR2E3 ag-2	NR2E3 ag conf	GAL4-VP16 luc
CC(=O)N1c2ccc(S(=O)(=O)N3CCC(C(=O)N4CCN(c5cccc(C(F)(F)F)c5)CC4)CC3)cc2CC1C (stereo not given)	6	-1	-1	99*	89*	76*
CC(=O)c1c(C)[nH]c(C(=O)C(C)Sc2nnc(NC3CC3)s2)c1C (stereo not given)	-1	4	2	51	44	47
Cc1cccc(/N=C2/NC(=O)C(Cc3ccccc3)S2)n1 (stereo not given)	5	4	8	-23	.	.
CSc1nc2ccc(NS(=O)(=O)c3ccc4c(c3)OCCO4)cc2s1	-4	2	0	76*	91*	82*
COc1ccc(N/C(N)=N/c2nc(C)cc(C)n2)cc1	0	.	0	-1	.	.
O=C1/C(=C/c2ccccc2[N+](=O)[O-])COc2ccccc21	-3	2	0	-16	.	.
COc1cccc(-n2nnnc2SCC(=O)NCc2ccc3c(c2)OCO3)c1	-5	6	-1	9	.	.
COC(=O)c1ccc(NS(=O)(=O)c2cc3c4c(c2)CCN4C(=O)CC3)cc1	0	0	0	-1	.	.
CC(C)[C@H](N)C(=O)N[C@@H](Cc1ccccc1)C(=O)N1CCC2CCN(S(=O)(=O)c3ccccc3)CC21 (stereo not given in full)	7	.	.	.	.	.
CC(C)(C)OC(=O)NCCCCCc1cn([C@@H](CO)C(=O)NCCCCCCCCCCC(=O)N2CCN(C(=O)OC(C)(C)C)CC2)nn1	0	3	2	66	83*	74*
COC(=O)C[C@H]1CC[C@H]2[C@H](COc3ccc(NS(=O)(=O)c4ccccc4C)cc3C(=O)N2C)O1	-2	.	.	.	.	.
COc1ccc(CN(C)c2ccc(S(=O)(=O)N3CCN(C)CC3)cc2[N+](=O)[O-])cc1OC	-6	3	2	94*	96*	85*
CCC(CC)NC(=O)O[C@H]1CC[C@@]23CCCN2C(=O)CCC[C@H]3[C@H]1C	-1	.	.	.	.	.
CN1/C(=C\C=N\O)C(C)(C)c2ccccc21	0	1	-2	12	.	.
c1ccc(CN2CCN(c3ncnc4sccc34)CC2)cc1	3	.	.	.	.	.
COc1ccc(NC(=O)C2CCN(S(=O)(=O)c3ccc4c(c3)NC(=O)C(C)S4)CC2)cc1 (stereo not given)	-2	0	0	4	.	.
O=C(Cc1cccs1)NC1CCCCN(Cc2cccc(Cl)c2)C1=O (stereo not given)	1	.	.	.	.	.
Cc1cc(C)n2nc(SCC(=O)c3cc(C)n(-c4cc(C)on4)c3C)nc2n1	-1	2	-1	92*	94*	81*
COc1ccccc1NC(=O)CSc1nc2ccccc2c(=O)n1C	-1	6	-2	16	.	.
Cc1ccc(Nc2c(-c3ccccn3)nc3ccc(C)cn23)cc1	-1	-2	-2	56	97*	61
Cc1ccc(C#N)c(SCc2nnc(-c3ccc(Cl)cc3)o2)n1	0	-1	0	72*	77*	38
CN(C)c1ccc(CNc2ncnc3sccc23)cc1	3	0	-5	99*	93*	70
C=C(C(=O)c1ccccc1)C(C)C(=C)C(=O)c1ccccc1	3	3	0	69	79*	27
COc1ccc(S(=O)(=O)Nc2ccc3c(c2)n(C)c(=O)n3C)cc1F	7	-1	0	74*	11	19
CC(C)=CCC[C@@]1(C(=O)O)[C@H]2CC=C(CO)[C@@H]1CC/C(C)=C/CC/C(C)=C/C2	-5	.	.	.	.	.
SMILES	NR1D1 modulator	NR2E3 ag-1	PG9 Ab binder	NR2E3 ag-2	NR2E3 ag conf	GAL4-VP16 luc
O=C(NCCc1ccccc1)c1ccc2c(c1)OCCCO2	-1	1	-2	87*	66	57
O=C(Nc1nc2ncccn2c1-c1ccc(C(F)(F)F)cc1)C1CC1	4	.	.	.	.	.
Cc1cc(C(=O)COC(=O)c2cccnc2Cl)c(C)n1CC1CCCO1 (stereo not given)	-2	9	-2	60	47	10
Cc1nc2ccccc2n1Cc1ccc(Cl)cc1	-3	4	0	92*	94*	83*
CCc1ccc(-c2nc(CSCC(=O)NCc3ccco3)c(C)o2)cc1	2	.	-3	101*	96*	96*
C=CCSc1nc2ccccc2n1C(=O)/C=C/c1ccc(OC)c(OC)c1	2	8	1	-13	.	.
c1ccc(-c2nnc(-c3ccccn3)nc2NC2CCCCC2)cc1	-1	-3	-1	55	60	17
CCC(C)Nc1nc(-c2ccccn2)nc2ccccc12 (stereo not given)	-3	2	3	100*	99*	56
